In ChEMBL document CHEMBL3414569, “Amino acid modified xanthone derivatives: novel, highly promising membrane-active antimicrobials for multidrug-resistant Gram-positive bacterial infections” (J Med Chem, 2015):
Values after ≈ are worked out from the molar mass of the structure shown. Active and inactive are the calls of the source.

What was measured:
[1] = Selectivity index, ratio of HC50 for induction of hemolysis in New Zealand white rabbit RBC to MIC for Staphylococcus aureus DM4001
[2] = Selectivity index, ratio of HC50 for induction of hemolysis in New Zealand white rabbit RBC to MIC for Staphylococcus aureus DM21455
Bacillus cereus = experiment: Antimicrobial activity against Bacillus cereus ATCC 11778 by broth macrodilution method; assay type: functional
Summary of the method: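 CLSI broth macrodilution in Mueller Hinton broth. Inoculum was made by direct colony suspension from colonies on an 18−20 h tryptic soy agar plate. The value is the MIC.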

[3] = Selectivity index, ratio of HC50 for induction of hemolysis in New Zealand white rabbit RBC to MIC for Bacillus cereus ATCC 11778
Staphylococcus aureus [4] = experiment: Antimicrobial activity against Staphylococcus aureus DM4001 by broth macrodilution method; assay type: functional
Summary of the method: (§1)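 Broth macrodilution MIC in Mueller Hinton broth following CLSI guidelines. Inoculum was prepared by direct colony suspension from an 18−20 h tryptic soy agar plate.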

Staphylococcus aureus [5] = experiment: Antimicrobial activity against methicillin resistant Staphylococcus aureus DM09809R by broth macrodilution method; assay type: functional; summary of the method: as §1
Staphylococcus aureus [6] = experiment: Antimicrobial activity against Staphylococcus aureus ATCC 29213 infected in mouse cornea infection model assessed as reduction in viable bacterial count at 0.02% solution applied topically 5 times/day dosed 1 day after infection relative to control; assay type: functional
Summary of the method: (§2)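 Mouse cornea given three superficial 1 mm scratches on one eye under ketamine/xylazine, then 10 μL of S. aureus ATCC 29213 suspension (1 × 10^8 CFU/mL in USP phosphate buffer) applied topically. Treated topically 5 times/day from day 1 postinfection; PBS negative control; 4 mice/group killed on days 1, 2 and 3. Corneas homogenized in 0.9% NaCl with 0.25% BSA, plated in duplicate on TSA (48 h, 35 °C); log10 CFU/cornea.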

Staphylococcus aureus [7] = experiment: Antimicrobial activity against methicillin resistant Staphylococcus aureus DM21455 by broth macrodilution method; assay type: functional; summary of the method: as §1
[8] = Induction of hemolysis in New Zealand white rabbit RBC after 1 hr; assay type: cell-based, Oryctolagus cuniculus, Erythrocyte; conditions: New Zealand white, red blood cells (RBC)
Summary of the method: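 Fresh red blood cells isolated from New Zealand white rabbits. Lysis measured over a compound concentration series; HC50 taken as the concentration lysing 50% of RBCs.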

[9] = Selectivity index, ratio of HC50 for induction of hemolysis in New Zealand white rabbit RBC to MIC for Staphylococcus aureus DM09809R
Staphylococcus aureus [10] = experiment: Antimicrobial activity against Staphylococcus aureus ATCC 29213 infected in mouse cornea infection model assessed as reduction in viable bacterial count at 0.3% solution applied topically 5 times/day dosed 1 day after infection relative to control; assay type: functional; summary of the method: as §2
Staphylococcus aureus [11] = experiment: Antimicrobial activity against epidemic methicillin resistant Staphylococcus aureus isolates by broth macrodilution method; assay type: functional
Streptococcus = experiment: Antimicrobial activity against Streptococcus isolates by broth macrodilution method; assay type: functional
Staphylococcus aureus [12] = experiment: Antimicrobial activity against methicillin resistant Staphylococcus aureus DM21455 in presence of 4% BSA by broth macrodilution method; assay type: functional
Summary of the method: (§3)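 MIC by CLSI broth macrodilution in Mueller Hinton broth, with BSA added to the bacterial suspension at a final 4% w/v. Inoculum was made by direct colony suspension from an 18−20 h tryptic soy agar plate.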

Lipid bilayer [13] = experiment: Binding affinity to DOPE/DOPG large unilamellar vesicles by 1D 1H NMR spectroscopy
Summary of the method: (§4)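 Liposomes prepared as for the leakage LUVs: 30 mM DOPE/DOPG (75:25) or 30 mM DOPC. 1D 1H spectra of 1 mM compound recorded in water and in each liposome type at 600 MHz, 25 °C.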

Staphylococcus aureus [14] = experiment: Antimicrobial activity against teicoplanin intermediate resistant Staphylococcus aureus isolates by broth macrodilution method; assay type: functional
[15] = Retention time of the compound; assay type: physicochemical
Summary of the method: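 Reverse-phase HPLC of 20 μL injections of a 10 μg/mL sample at 1 mL/min. Gradient: 5−55% ACN over 5 min, then 55−95% over 15 min.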

Staphylococcus aureus [16] = experiment: Antimicrobial activity against methicillin sensitive Staphylococcus aureus isolates by broth macrodilution method; assay type: functional
Staphylococcus aureus [17] = experiment: Antimicrobial activity against multidrug resistant Staphylococcus aureus isolates by broth macrodilution method; assay type: functional
Staphylococcus aureus [18] = experiment: Bactericidal activity against methicillin resistant Staphylococcus aureus DM21455 assessed as induction of bacterial killing at 2 times MIC after 30 mins by cell counting based time kill assay; assay type: functional
Summary of the method: (§5)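 Time-kill at 35 °C with colonies taken from an 18−20 h tryptic soy agar plate and suspended in CA-MHB at 10^5−10^6 CFU/mL, then drug added. Aliquots taken at set times were diluted 10-fold serially in D/E neutralization broth, spread on tryptic soy agar, incubated 48−72 h at 35 °C, and colonies counted. Strains: MRSA DM21455, vanA and vanB VRE.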

Staphylococcus aureus [19] = experiment: Antimicrobial activity against methicillin resistant Staphylococcus aureus DM21455 in absence of 4% BSA by broth macrodilution method; assay type: functional; summary of the method: as §1
Staphylococcus aureus [20] = experiment: Bactericidal activity against methicillin resistant Staphylococcus aureus DM21455 assessed as induction of bacterial killing at 1 times MIC after 1 hr by cell counting based time kill assay; assay type: functional; summary of the method: as §5
Enterococcus [21] = experiment: Antimicrobial activity against vancomycin-resistant Enterococcus isolates by broth macrodilution method; assay type: functional
Corynebacterium jeikeium = experiment: Antimicrobial activity against Corynebacterium jeikeium isolates by broth macrodilution method; assay type: functional
Mus musculus [22] = experiment: Toxicity in C57BL6 mouse eye assessed as inflammatory response at 3 mg/ml applied topically 5 times/day for 4 days by slit lamp biomicroscopy; assay type: organism-based; conditions: in vivo, topical_or_ocular, 96 h
Summary of the method: (§6)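 Three healthy wild-type C57BL6 mice (6−8 weeks) per treatment received 0.5, 1 or 3 mg/mL compound in 10 mM PBS. Applied topically to the eye 5 times/day for 4 days. Corneal clarity checked daily through day 4 by slit-lamp biomicroscopy; histological sections also inspected.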

Staphylococcus aureus [23] = experiment: Antimicrobial activity against Staphylococcus aureus ATCC 29213 at 0.5 times MIC measured after 17 passages by multistep passage drug resistance selection study relative to wild type Staphylococcus aureus ATCC 29213 before passage; assay type: functional
Summary of the method: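 Multipassage selection in S. aureus ATCC29213 across an eight-concentration dilution series. Growth was read after 20−22 h. Bacteria growing at 0.5 × MIC were repassaged into a fresh series, 17 passages in total. Resistance was defined as a more than 4-fold rise over the initial MIC.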

[24] = test system: Staphylococcus epidermidis; experiment: Antimicrobial activity against Staphylococcus epidermidis isolates by broth macrodilution method; assay type: functional
Staphylococcus aureus [25] = experiment: Antimicrobial activity against Staphylococcus aureus ATCC 29213 by broth macrodilution method; assay type: functional; summary of the method: as §1
Staphylococcus aureus [26] = experiment: Antimicrobial activity against Staphylococcus aureus ATCC 29213 in presence of 4% BSA by broth macrodilution method; assay type: functional; summary of the method: as §3
Lipid bilayer [27] = experiment: Induction of vesicle leakage in DOPE/DOPG large unilamellar vesicles assessed as calcein release at 1/16 compound to lipid ratio by fluorescence assay; assay type: functional
Summary of the method: (§7)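 100 nm LUVs (DOPE/DOPG 75/25 or DOPC) made by film hydration in 80 mM calcein, 50 mM HEPES, 100 mM NaCl, 0.3 mM EDTA, pH 7.4. Then 7 freeze–thaw cycles, 15 extrusions and Sephadex G-50 clean-up. Compound added from DMF (<0.2%) at 50 μM final phospholipid. Fluorescence read at ex 490/em 520 nm for 30 min; 0.1% Triton X-100 set 100% lysis; three independent experiments.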

Enterococcus [28] = experiment: Antimicrobial activity against vancomycin-sensitive Enterococcus isolates by broth macrodilution method; assay type: functional
Staphylococcus aureus [29] = experiment: Antimicrobial activity against vancomycin-intermediate sensitive Staphylococcus aureus isolates by broth macrodilution method; assay type: functional
Lipid bilayer [30] = experiment: Binding affinity to DOPC large unilamellar vesicles by 1D 1H NMR spectroscopy; summary of the method: as §4
Staphylococcus aureus [31] = experiment: Antimicrobial activity against methicillin resistant Staphylococcus aureus isolates by broth macrodilution method; assay type: functional
Mus musculus [32] = experiment: Toxicity in C57BL6 mouse eye assessed as induction of toxicity related clinical signs at 3 mg/ml applied topically 5 times/day for 4 days; assay type: organism-based; conditions: in vivo, topical_or_ocular, 96 h; summary of the method: as §6
Mus musculus [33] = experiment: Toxicity in C57BL6 mouse eye assessed as effect on corneal clarity at 3 mg/ml applied topically 5 times/day for 4 days by slit lamp biomicroscopy; assay type: organism-based, Cornea; conditions: in vivo, topical_or_ocular, 96 h; summary of the method: as §6
Lipid bilayer [34] = experiment: Induction of vesicle leakage in DOPC large unilamellar vesicles assessed as calcein release at 1/16 compound to lipid ratio by fluorescence assay; assay type: functional; summary of the method: as §7
Staphylococcus aureus [35] = experiment: Antimicrobial activity against Staphylococcus aureus ATCC 29213 in absence of 4% BSA by broth macrodilution method; assay type: functional; summary of the method: as §1
Mus musculus [36] = experiment: Toxicity in C57BL6 mouse eye assessed as effect on wound closure at 3 mg/ml applied topically 5 times/day for 4 days by slit lamp biomicroscopy; assay type: organism-based; conditions: in vivo, topical_or_ocular, 96 h
Listeria monocytogenes = experiment: Antimicrobial activity against Listeria monocytogenes isolates by broth macrodilution method; assay type: functional

Compound: CCN(CC)CCCCOc1cc2oc3cc(OCCCCN(CC)CC)c(OC)c(CC=C(C)C)c3c(=O)c2c(O)c1CC=C(C)C
- Selectivity Index [1]: 7
- Selectivity Index [2]: 7
- MIC (Bacillus cereus): 3 µg/mL (≈ 4.51 µM)
- Selectivity Index [3]: 7
- MIC (Staphylococcus aureus [4]): 2 µg/mL (≈ 3.01 µM)
- MIC (Staphylococcus aureus [5]): 2 µg/mL (≈ 3.01 µM)
- Ratio (Staphylococcus aureus [6]): <1
- MIC (Staphylococcus aureus [7]): 0.5 µg/mL (≈ 0.752 µM)
- HC50 at 1 h [8]: 20 µg/mL
- Selectivity Index [9]: 7

Compound: COC(=O)[C@H](CCCNC(=N)N)NC(=O)COc1cc2oc3cc(OCC(=O)N[C@@H](CCCNC(=N)N)C(=O)OC)c(OC)c(CC=C(C)C)c3c(=O)c2c(O)c1CC=C(C)C
- inhibition (INH) (Staphylococcus aureus [10]): 99.7%
- MIC (Staphylococcus aureus [11]): 2 µg/mL (≈ 2.31 µM)
- MIC (Streptococcus): 4 µg/mL (≈ 4.61 µM)
- MIC (Staphylococcus aureus [12]): 6.25 µg/mL
- Activity (Lipid bilayer [13]): Active
- Selectivity Index [1]: 77
- MIC (Staphylococcus aureus [14]): 2 µg/mL (≈ 2.31 µM)
- Retention_time [15]: 7.96 min
- Selectivity Index [2]: 77
- MIC (Staphylococcus aureus [16]): 2 µg/mL (≈ 2.31 µM)
- MIC (Bacillus cereus): 2 µg/mL (≈ 2.31 µM)
- Selectivity Index [3]: 77
- MIC (Staphylococcus aureus [17]): 2 µg/mL (≈ 2.31 µM)
- Activity (Staphylococcus aureus [18]): 99.9%
- MIC (Staphylococcus aureus [19]): 3.12 µg/mL (≈ 3.6 µM)
- Activity (Staphylococcus aureus [20]): 99.9%
- MIC (Enterococcus [21]): 2 µg/mL (≈ 2.31 µM)
- MIC (Corynebacterium jeikeium): 4 µg/mL (≈ 4.61 µM)
- Activity (Mus musculus [22]): Non-toxic
- MIC (Staphylococcus aureus [4]): 2 µg/mL (≈ 2.31 µM)
- Activity (Staphylococcus aureus [23]): Active
- MIC [24]: 2 µg/mL (≈ 2.31 µM)
- MIC (Staphylococcus aureus [5]): 3 µg/mL (≈ 3.46 µM)
- MIC (Staphylococcus aureus [25]): 3 µg/mL (≈ 3.46 µM)
- MIC (Staphylococcus aureus [26]): 3.12 µg/mL
- Activity (Lipid bilayer [27]): 68%
- MIC (Enterococcus [28]): 2 µg/mL (≈ 2.31 µM)
- MIC (Staphylococcus aureus [7]): 3 µg/mL (≈ 3.46 µM)
- MIC (Staphylococcus aureus [29]): 4 µg/mL (≈ 4.61 µM)
- Activity (Lipid bilayer [30]): inactive
- MIC (Staphylococcus aureus [31]): 2 µg/mL (≈ 2.31 µM)
- Activity (Mus musculus [32]): Non-toxic
- HC50 at 1 h [8]: 232 µg/mL
- Activity (Mus musculus [33]): Non-toxic
- Activity (Lipid bilayer [34]): 32%
- MIC (Staphylococcus aureus [35]): 1.56 µg/mL (≈ 1.8 µM)
- Activity (Mus musculus [36]): Non-toxic
- Selectivity Index [9]: 77
- MIC (Listeria monocytogenes): 4 µg/mL (≈ 4.61 µM)
